This passage reports yeast fitness results from the RNAGym collection of RNA variant scans (doi:10.1126/science.aae0568).

First the molecules themselves.
B1: tRNA (parent)
chain: GUUCCGUUGGCGUAAUGGUAACGCGUCUCCCUCCUAAGGAGAAGACUGCGGGUUCGAGUCCCGUACGGAACG

This sample holds only a part of the variants without activity.

In the series the parent is B1. Description: yeast fitness relative to wild type (ratio to wild type); higher = fitter; tRNA-Arg(CCU), competitive growth, 37 C, YPD. The essentials:
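Amplicons of the tRNA-Arg(CCU) gene were sequenced, 100-nucleotide paired-end, from the start population and from each end population of a pooled yeast competition. The competition, in six parallel replicates, lasted 24 hours in YPD at 37°C. Fitness relative to wild type was calculated from changes in genotype frequencies. Genotypes had to have ≥ 100 starting reads, and estimates < 0.5 were set to 0.5.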
For GUUCCGUUGGCGUAAUGGUGAGGCGUGUCUGUCCUAAGGAGAAGACUGCGCGUCCGAGUCCCGUGCGGAACG [A20G C22G C27G C30U C31G G51C U54C A65G], the yeast fitness is ≤ 0.5.
With GUUCCGUUGGCGUAAUGGUGACGCGUCUCCCUCCUAAGGAGAAGUCUGCGGGUUCGAGUCCCGUACCGAACG [A20G A45U G67C], the yeast fitness came out at 0.613.
As to GUUCCGUUGGCGUAAUGGUGACGCGUCUCCCUCCUAAGGCGAAGACUGCGGGUUCGAGUGCCGUACGGAACG [A20G A40C C60G], the yeast fitness is ≤ 0.5.
In the case of GUUCCGUUGGCGUAAUGGUGACGCGUAUCCCUCCUAAGGAGAAGAGUGCGGGAUCGAGUGCCGUACCGAACG [A20G C27A C46G U53A C60G G67C] it was ≤ 0.5.
As for GUUCCGUUGGCGUAAUGGUGACGCGUCUCCCUCCUAAGGAGAAGACUGCGGGUUCGGGUCUUGUACGGGACG [A20G A57G C61U C62U A69G], the yeast fitness is ≤ 0.5.
For GUUCCGUUGGCGUAAUGGUGACGCGUCUCCCUCCUAAGGAGAAGUCUACGGGUUAGAGUCCCGUACGGAACG [A20G A45U G48A C55A], the yeast fitness was ≤ 0.5.
As for GUUCCGUUGGCGUAAUGGUGACGCGUCUCCCUCCUAAGGCGUCGACUACGGGUUCGAGUCACGUACGGUACG [A20G A40C A42U A43C G48A C61A A69U], the yeast fitness was ≤ 0.5.
GUUCCGUUGGCGUAAUGGUGAUGCGUCUCCCUCCUAAGGAGAAGACUGUGGGUUCGAGUCCCGUACGGAACG [A20G C22U C49U]: the yeast fitness was 0.682.
In the case of GUUCCGUUGGCGUAAUGGUGACGCGUCUCCCUCCUAAGGAGAAGGCUGUGGGUUCGAGUCCCGUACGGAACG [A20G A45G C49U], the yeast fitness is 0.687.
In the case of GUUCCGUUGGCGUAAUGGUGACGGGUCUCCCUCCUAAGGAGAAGACUGCGGGUUCGAGUGCUGUACGGAACG [A20G C24G C60G C62U] it was 0.562.
In the case of GUUCCGUUGGCGUAAUGGUGACGAGUAUCCCUCCUAAGGAGAAGACUGCGGGUUCGAGUCCCGUACGGAACG [A20G C24A C27A] it was 0.52; in that of GUUCCGUUGGCGUAAUGGUGACGCGUCUCCCUCCUAAGGAGAAGACUGCGGGUUCGUGUCCCGUUCGCAACG [A20G A57U A65U G68C], ≤ 0.5; in that of GUUCCGUUGGCGUAAUGGUGACGCGUCUCCCUCCUAAGGUGAAGCCUGCGGGUUCGAGUCCCGUUCGGAACG [A20G A40U A45C A65U], ≤ 0.5.
As to GUUCCGUUGGCGUAAUGGUGAUGCGUCUCCGUCCUAAGGAGAAGACUGCGGGUUCGAGUCCCGUAUGGAACG [A20G C22U C31G C66U], the yeast fitness was ≤ 0.5.
In the case of GUUCCGUUGGCGUAAUGGUGACGCGUCUCCCUCCUAAGGAGUAGACUGCGGGUUCGAGUCCCGUACGGAACG [A20G A42U] it was 0.982; in that of GUUCCGUUGGCGUAAUGGUGACGAGUCUGCCUCCUAUGAAGAAGACUGCGGGUUCGAGUCCCGUACGGAACG [A20G C24A C29G A37U G39A], ≤ 0.5.
The value for GUUCCGUUGGCGUAAUGGUGACGCGUCUCCCUCCUAAGGAGAAGACUGCGGGUUCGUGUCCCGUACGGAACG [A20G A57U] was 0.649; that for GUUCCGUUGGCGUAAUGGUGACGCGUCUCCCUCCUAAGGAGAAGACUGCGGGUUCGGGUCCCGUACGGAACG [A20G A57G] was 1; that for GUUCCGUUGGCGUAAUGGUGACGCGUCUCCCUCCUAAGGUGAAGACUGCGGGUUCGACUCCCGUACGGAACG [A20G A40U G58C] was 0.77.
In the case of GUUCCGUUGGCGUAAUGGUGACGCGUCUCCCUCCUAAGGAGCAGACUGCGGGUUCGAGUCCCGUAUGGAACG [A20G A42C C66U] it was 0.625; in that of GUUCCGUUGGCGUAAUGGUGACGCGUCUCCCUCCUAAGGAGAUGCCUGCGGGUUCGAGUCCCGUACCGAACG [A20G A43U A45C G67C], ≤ 0.5.
Regarding GUUCCGUUGGCGUAAUGGUGACGGGUCUCCCUCCUAAGGAGAACACUGCGGGUUCGAGUCCCGUACGGAACG [A20G C24G G44C], the yeast fitness was 0.784.
In the case of GUUCCGUUGGCGUAAUGGUGACGCGUAUCCCUCCCGAGGAGUAGACUGCGGGUUCGAGUCCCGUACGGAACG [A20G C27A U35C A36G A42U] it was ≤ 0.5.
Regarding GUUCCGUUGGCGUAAUGGUGACGCGUCUCCCUCCUAAGGAGAAGCCUGCGGGUUCGAGUCCCGUACGGAACG [A20G A45C], the yeast fitness amounted to 0.866.
In the case of GUUCCGUUGGCGUAAUGGUGACGCGUCUCCCUCCUAAGGAGAAGUCUGCGGGUUCGAGUCCCGUACGGAACG [A20G A45U] it was 1.04; in that of GUUCCGUUGGCGUAAUGGUGACGCGUCUCCCUCCUAAGGAGAAGGCUGCGGGUUCGAGUCCCGUACGGAACG [A20G A45G], 0.992.
The value for GUUCCGUUGGCGUAAUGGUGAAGUGUCUCCCUCCUAAGGAGAAGACUGCGGGUUCGAGUCCCGUACGGAACG [A20G C22A C24U] was 0.589; that for GUUCCGUUGGCGUAAUGGUGAGGCGUGUCUGUCCUAAGGAGAAGACUGCGCGUUCGAGUCCCGUACAGUACG [A20G C22G C27G C30U C31G G51C G67A A69U] was ≤ 0.5; that for GUUCCGUUGGCGUAAUGGUGACGCGUCUCCCUCCUAAGGAGCAGACUGCGGGUUCGAGUCUCGUACGGAACG [A20G A42C C61U] was 0.573.
In the case of GUUCCGUUGGCGUAAUGGUGACGCGUCUCCCUCCUAAGGAGAUGACUGCGGGUUCGAGUCCUGUACGGAACG [A20G A43U C62U] it was 0.86; in that of GUUCCGUUGGCGUAAUGGUGAAGCGUCUCCCUCGUAAGGAGAAGAUUGCGGGUUCGAGUCCCAUACGGAACG [A20G C22A C34G C46U G63A], ≤ 0.5.
With GUUCCGUUGGCGUAAUGGUGAUGCGUCUCCGUCCUAAGGAGAAGACUGCGGGUUCGAGUCCCGUACGGAACG [A20G C22U C31G], the yeast fitness came out at 0.626.
In the case of GUUCCGUUGGCGUAAUGGUGACGCGUCUCCCUCCUAAGGAGACGACUGCGGGUUCGAGUCUCGUACGGACCG [A20G A43C C61U A70C] it was ≤ 0.5; in that of GUUCCGUUGGCGUAAUGGUGACGCGUCUCCCUCCUAAGGCGAAGACUGCGGGUUCGAGUCCCGUACGGGACG [A20G A40C A69G], 0.625.
In the case of GUUCCGUUGGCGUAAUGGUGACGCGUCUCCCUCCUAAGGAGAAGACUGCGGGUUCGAGUCCCGUACGGAGCG [A20G A70G] it was 1.02; in that of GUUCCGUUGGCGUAAUGGUGACGCGUCUCCCUCCUAAGGAGAAGACUGCGGGUUCGAGUCCCGUACGGACCG [A20G A70C], 0.994; in that of GUUCCGUUGGCGUAAUGGUGACGCGUCUCCCUCCUAAGGAGAAGACUGCGGGUUCGAGUCCCGUACGGAUCG [A20G A70U], 1.06.
